Measured values collected from several papers.
Lines come from different studies, so protocols differ.
Target: Calcium/calmodulin-dependent protein kinase type II subunit beta (CAMK2B, Homo sapiens, UniProt Q13554)

O=C(NCc1ncc(C(F)(F)F)cc1Cl)c1ccc2c(c1)C1(CCS(=O)(=O)CC1)[C@@H](C1CC1)N2S(=O)(=O)c1ccc(F)cc1 — remaining binding (cell-free assay, competition with immobilised ligand; 1 µM): 92%
CCCS(=O)(=O)Nc1ccc(F)c(C(=O)c2c[nH]c3ncc(-c4ccc(Cl)cc4)cc23)c1F — inhibition (enzyme activity, inhibitor; 1 µM): < 10%
O=C1NC(=O)c2cc(Nc3ccc(F)cc3)c(Nc3ccc(F)cc3)cc21 — remaining signal (cell-free assay; 0.5 µM): 98.7%
O=C(Nc1ccc(Oc2ccc(F)cc2)cc1)N1CCc2ncccc2[C@H]1c1ccc(F)cc1 — remaining binding (cell-free assay, competition with immobilised ligand; 1 µM): 100%
N#CCCc1ccc2c(c1)-c1[nH]c3ccc([N+](=O)[O-])cc3c1CC(=O)N2 — remaining signal (cell-free assay; 0.5 µM): 99.3%
Cc1cc(NC(=O)c2cccc3cc(-c4cccc5[nH]nc(N)c45)ccc23)ccc1F — activity vs control (enzyme activity, inhibitor; 0.1 µM): 94%
COc1cccc2c(NCc3ccccc3)nc(-n3c(N)nc4ccccc43)nc12 — inhibition (target engagement in cells, inhibitor, chemoproteomics; 20 mM): -1.1%
CCCCN(CCCC)C(=O)CN1C[C@H](c2cc(OC)c3c(c2)OCO3)[C@@H](C(=O)O)[C@@H]1CC(C)(C)CCC — remaining binding (cell-free assay, competition with immobilised ligand; 1 µM): 100%
CC/C(=N\NC(=O)NCc1cccc(O)c1)c1ccc(O)c(C)c1O — inhibition (enzyme activity, inhibitor; 0.1 µM): -4%
CO[C@@H](C)c1c(Nc2ccc([C@H](N(C)C(=O)C3CCS(=O)(=O)CC3)C(F)(F)F)cc2)cnc2cc(Cl)nn12 — remaining binding (cell-free assay, competition with immobilised ligand; 1 µM): 94%
CCN(CC)CCNC(=O)c1c(C)[nH]c(/C=C2\C(=O)Nc3ccc(F)cc32)c1C — inhibition (enzyme activity, inhibitor; 0.3 µM): 57%
Cc1ccc(C(=O)Nc2ccc(CN3CCN(C)CC3)c(C(F)(F)F)c2)cc1C#Cc1cnc2cccnn12 — remaining activity (enzyme activity, inhibitor; 23.5 nM): 97%
O=c1cc(-c2cccc3c2Sc2ccccc2S3)oc(N2CCOCC2)c1 — remaining activity (enzyme activity, inhibitor; 0.5 µM): 106%
COc1cc(Cl)c(C(=O)N[C@@H](CN[C@H]2CC[C@@H](N)CC2)Cc2ccc(C#N)cc2)cc1-c1ccc(CN[C@H](C)c2ccc(C)cc2)o1 — remaining activity (enzyme activity, inhibitor; 1 µM): 94%
CNC(=O)c1cc(Oc2ccc(NC(=O)Nc3ccc(Cl)c(C(F)(F)F)c3)cc2)ccn1 — inhibition (enzyme activity, inhibitor; 0.3 µM): 27%
O=C1Nc2ccc(Cl)cc2C1=Cc1cc(Cl)c(O)c(Cl)c1 — remaining signal (cell-free assay; 0.5 µM): 92%
CC(C)(C)c1nc2c(s1)c1nc(N)ncc1c1ccc(NS(=O)(=O)c3c(F)cccc3F)c(F)c12 — remaining activity (enzyme activity, inhibitor, radiometric; 1 µM): 83%
O=C(NC[C@@H]1[C@H]2CN(C(=O)OCc3cc(C(F)(F)F)cc(C(F)(F)F)c3)C[C@@H]12)c1ccc2[nH]nnc2c1 — remaining binding (cell-free assay, competition with immobilised ligand; 1 µM): 100%
c1ccc(CNc2nc(N3CCOc4ccccc43)nc3c2CCCC3)cc1 — inhibition (target engagement in cells, inhibitor, chemoproteomics; 20 mM): 12.7%
Cc1ccc(Nc2nccc(N(C)c3ccc4c(C)n(C)nc4c3)n2)cc1S(N)(=O)=O — inhibition (enzyme activity, inhibitor; 10 µM): 29%
CC(C)(O)[C@H]1CC[C@H](Nc2ccc3ncc(-c4cccc(C(F)(F)F)c4)n3n2)CC1 — remaining activity (enzyme activity, inhibitor; 1 µM): 96.9%
O=C1NC(c2ccccn2)Sc2ccccc21 (stereo not drawn) — remaining binding (cell-free assay, competition with immobilised ligand; 1 µM): 100%
Clc1ccc(Nc2nnc(Cc3ccncc3)c3ccccc23)cc1 — remaining signal (cell-free assay; 0.5 µM): 109%
COc1cc2ncnc(Nc3ccc(Oc4ccccc4)c(C)c3C)c2cc1OC — inhibition (enzyme activity, inhibitor; 1 µM): 12%
Cc1ccc(-n2nc(C(C)(C)C)cc2NC(=O)Nc2ccc(OCCN3CCOCC3)c3ccccc23)cc1 — inhibition (enzyme activity, inhibitor; 10 µM): 22%
Cc1cc(-n2nc(Cc3cc(F)cc(C(F)(F)F)c3)nc2C)ccc1C(N)=O — remaining binding (cell-free assay, competition with immobilised ligand; 1 µM): 100%
COc1ccc(COc2ccc(Cc3cnc(N)nc3N)cc2OC)cc1 — remaining signal (cell-free assay; 0.5 µM): 100%
Nc1ncnc2occ(-c3ccc(NC(=O)Nc4cc(C(F)(F)F)ccc4F)cc3)c12 — remaining activity (enzyme activity, inhibitor; 20 µM): 95%
Cc1noc([C@H]2C[C@@H](c3ccc(C(F)(F)F)cc3)CN(C(=O)N3CCS(=O)(=O)C3)C2)n1 — remaining binding (cell-free assay, competition with immobilised ligand; 1 µM): 100%
Cc1sc(C(=O)NC2COC2)cc1-n1cc(NC(=O)Nc2c(F)cccc2Cl)cn1 — remaining activity (enzyme activity, inhibitor; 10 µM): 100%
